Here are results for 2 compounds from ChEMBL document CHEMBL1629436, “Synthesis and biological evaluation of new camptothecin derivatives obtained by modification of position 20” (Bioorg Med Chem, 2010).

Structures are written as SMILES. The source made the active and inactive calls. No cut-off for these calls is given here.

For assay [1], the system named is Nucleic Acid. The experiment in a line: Binding affinity to salmon testes DNA by linear flow dichroism analysis. The assay is classed as nucleic-acid assay. To be noted: Salmonidae. The method, boiled down:
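Salmon testes DNA (1.9 × 10^-3 M) in ETN buffer (10 mM Tris, 10 mM NaCl, 1 mM EDTA, pH 7). Linear dichroism spectra were recorded at 25 °C over a range of [drug]/[DNA] ratios on a spectropolarimeter converted for LD.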

Assay [2] deals with DNA topoisomerase 2-alpha (Homo sapiens) (UniProt P11388). The experiment in a line: Inhibition of human recombinant topoisomerase 2alpha-mediated relaxation of supercoiled pBR322 at up to 100 uM after 60 mins using ethidium bromide staining by agarose gel electrophoresis. The method, boiled down:
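Supercoiled pBR322 (0.25 µg) with 1 U human recombinant topoisomerase IIα and test compound, 60 min at 37 °C in 20 µl reaction buffer. Stopped with SDS/bromophenol blue/glycerol plus 50 µg/mL proteinase K, 30 min at 37 °C. Separated on 1% agarose at room temperature, ethidium bromide stained (1 µg/mL, TAE), UV-visualized.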

Sequence of DNA topoisomerase 2-alpha (Homo sapiens) (P11388 whole entry): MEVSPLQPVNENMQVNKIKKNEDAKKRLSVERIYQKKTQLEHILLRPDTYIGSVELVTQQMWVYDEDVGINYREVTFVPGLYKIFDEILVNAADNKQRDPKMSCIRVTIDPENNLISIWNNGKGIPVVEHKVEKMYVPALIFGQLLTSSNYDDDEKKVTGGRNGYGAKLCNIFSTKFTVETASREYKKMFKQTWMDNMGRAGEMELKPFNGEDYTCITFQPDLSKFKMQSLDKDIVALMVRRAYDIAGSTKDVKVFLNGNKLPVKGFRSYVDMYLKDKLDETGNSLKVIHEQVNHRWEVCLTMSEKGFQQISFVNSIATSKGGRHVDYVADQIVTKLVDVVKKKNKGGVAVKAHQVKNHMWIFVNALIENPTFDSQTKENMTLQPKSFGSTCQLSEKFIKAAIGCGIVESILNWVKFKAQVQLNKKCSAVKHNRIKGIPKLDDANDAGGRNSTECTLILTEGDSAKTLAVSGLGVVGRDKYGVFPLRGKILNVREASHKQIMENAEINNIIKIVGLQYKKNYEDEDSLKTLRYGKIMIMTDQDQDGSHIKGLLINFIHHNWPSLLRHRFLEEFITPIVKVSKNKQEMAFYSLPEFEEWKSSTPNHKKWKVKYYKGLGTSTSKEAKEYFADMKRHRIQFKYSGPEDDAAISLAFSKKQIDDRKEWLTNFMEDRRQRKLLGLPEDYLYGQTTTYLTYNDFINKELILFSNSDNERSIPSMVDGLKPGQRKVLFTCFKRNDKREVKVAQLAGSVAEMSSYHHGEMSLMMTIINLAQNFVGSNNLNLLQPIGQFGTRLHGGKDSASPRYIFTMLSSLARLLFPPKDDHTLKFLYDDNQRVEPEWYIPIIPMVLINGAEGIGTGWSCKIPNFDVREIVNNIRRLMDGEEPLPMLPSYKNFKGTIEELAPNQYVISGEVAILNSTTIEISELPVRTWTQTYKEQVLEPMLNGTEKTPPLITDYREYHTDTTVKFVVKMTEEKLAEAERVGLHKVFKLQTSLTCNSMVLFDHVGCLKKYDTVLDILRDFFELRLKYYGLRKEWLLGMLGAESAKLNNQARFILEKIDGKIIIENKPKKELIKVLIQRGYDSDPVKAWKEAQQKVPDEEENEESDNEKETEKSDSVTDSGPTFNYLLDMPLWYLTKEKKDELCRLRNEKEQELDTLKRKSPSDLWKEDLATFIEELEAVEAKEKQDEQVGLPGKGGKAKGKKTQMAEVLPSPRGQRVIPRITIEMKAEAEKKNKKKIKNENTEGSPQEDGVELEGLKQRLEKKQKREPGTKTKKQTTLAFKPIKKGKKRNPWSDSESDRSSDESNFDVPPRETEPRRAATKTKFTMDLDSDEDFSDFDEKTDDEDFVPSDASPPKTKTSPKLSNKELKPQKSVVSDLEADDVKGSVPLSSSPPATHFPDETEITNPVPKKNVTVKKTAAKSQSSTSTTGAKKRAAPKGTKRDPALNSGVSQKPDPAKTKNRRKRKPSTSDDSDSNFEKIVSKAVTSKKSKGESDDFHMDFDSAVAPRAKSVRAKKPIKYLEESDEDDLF

`CC[C@@]1(OC(=O)NCCN2C(=O)CSSCC2=O)C(=O)OCc2c1cc1n(c2=O)Cc2cc3ccccc3nc2-1`: the result in assay [1] and in assay [2] was inactive.

In the case of `CC[C@@]1(OC(=O)NCCNC(=O)CSSCC(=O)NCCNC(=O)O[C@]2(CC)C(=O)OCc3c2cc2n(c3=O)Cc3cc4ccccc4nc3-2)C(=O)OCc2c1cc1n(c2=O)Cc2cc3ccccc3nc2-1`, the result in assay [1] and in assay [2] was inactive.
